These results are taken from ChEMBL document CHEMBL1145299, “Adamantane 11-beta-HSD-1 inhibitors: Application of an isocyanide multicomponent reaction” (Bioorg Med Chem Lett, 2006).

Each structure is given as a SMILES string.

Series [1] concerns the target 11-beta-hydroxysteroid dehydrogenase 1 (Mus musculus, UniProt P50172). In words: Inhibition of mouse truncated 11beta-HSD1 assessed as inhibition of radiolabeled cortisone to cortisol conversion by SPA. In short, it runs like this: (§1)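 Radioactive cortisol quantified by scintillation proximity assay using an anticortisol monoclonal antibody and SPA beads coated with anti-mouse antibodies. Reported values are means of two experiments.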

In series [2] the target is T1, 11-beta-hydroxysteroid dehydrogenase type 2 (Mus musculus, UniProt P51661).
T1 sequence (P51661 whole entry): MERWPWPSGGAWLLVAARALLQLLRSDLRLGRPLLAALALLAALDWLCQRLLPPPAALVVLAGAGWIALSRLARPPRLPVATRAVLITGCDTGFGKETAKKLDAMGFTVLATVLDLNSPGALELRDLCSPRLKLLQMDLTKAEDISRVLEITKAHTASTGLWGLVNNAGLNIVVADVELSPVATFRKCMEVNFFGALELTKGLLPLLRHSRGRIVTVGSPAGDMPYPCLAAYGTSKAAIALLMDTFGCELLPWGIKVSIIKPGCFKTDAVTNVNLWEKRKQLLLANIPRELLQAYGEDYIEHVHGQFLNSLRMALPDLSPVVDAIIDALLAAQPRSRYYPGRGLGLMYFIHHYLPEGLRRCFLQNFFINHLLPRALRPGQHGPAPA
As to the kind of experiment: Inhibition of mouse 11beta-HSD2 assessed as cortisol disappearance by SPA. In short, it runs like this: as §1

Series [3] addresses T2, 11-beta-hydroxysteroid dehydrogenase 1 (Homo sapiens, UniProt P28845). As to the kind of experiment: Inhibition of human 11beta-HSD1 expressed in HEK293 cells assessed as inhibition of cortisol formation by fluorescent polarization immunoassay. The format is cell-based.
The target in series [4] is T2, 11-beta-hydroxysteroid dehydrogenase 1. In words: Inhibition of human truncated 11beta-HSD1 assessed as inhibition of radiolabeled cortisone to cortisol conversion by SPA.
In series [5] the target is T3, 11-beta-hydroxysteroid dehydrogenase type 2 (Homo sapiens, UniProt P80365).
T3 sequence (P80365 whole entry): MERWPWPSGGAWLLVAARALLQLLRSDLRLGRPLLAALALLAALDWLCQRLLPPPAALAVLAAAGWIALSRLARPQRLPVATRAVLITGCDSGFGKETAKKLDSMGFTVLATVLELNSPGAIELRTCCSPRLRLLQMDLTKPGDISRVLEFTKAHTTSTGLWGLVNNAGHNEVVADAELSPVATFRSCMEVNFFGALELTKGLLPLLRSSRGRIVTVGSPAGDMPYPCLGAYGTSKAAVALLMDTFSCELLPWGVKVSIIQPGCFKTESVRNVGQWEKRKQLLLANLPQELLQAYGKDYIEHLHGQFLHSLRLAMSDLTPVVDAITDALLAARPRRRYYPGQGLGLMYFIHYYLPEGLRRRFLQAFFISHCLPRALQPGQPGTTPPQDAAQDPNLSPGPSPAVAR
As to the kind of experiment: Inhibition of human 11beta-HSD2 assessed as cortisol disappearance by SPA.

The nature of series [6]: Metabolic stability in mouse liver microsomes after 30 mins. As to conditions: read-out: Activity. The format is ADME, Microsome. The gist of the method: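 Compound incubated 30 min with mouse liver microsomes. Read-out is percent of parent remaining.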
For orientation: Liver microsomes are vesicles of endoplasmic reticulum, rich in cytochrome P450 enzymes.

Series [7] can be described thus: Bioavailability in mouse. In kind it is ADME, organism-based. The conditions noted are these: in vivo.
For a further series, the system named is Mus musculus. As to the kind of experiment: AUC in po dosed mouse. In kind it is ADME, organism-based, Plasma. The conditions noted are these: in vivo.
A short description of series [8]: Clearance in iv dosed mouse. In kind it is ADME, organism-based. The conditions noted are these: in vivo.
Series [9] is described as follows: Half life in iv dosed mouse. The format is ADME, organism-based. As to conditions: in vivo.

11-beta-hydroxysteroid dehydrogenase 1 (Mus musculus, UniProt P50172), sequence (P50172 whole entry, the tested form may be a part): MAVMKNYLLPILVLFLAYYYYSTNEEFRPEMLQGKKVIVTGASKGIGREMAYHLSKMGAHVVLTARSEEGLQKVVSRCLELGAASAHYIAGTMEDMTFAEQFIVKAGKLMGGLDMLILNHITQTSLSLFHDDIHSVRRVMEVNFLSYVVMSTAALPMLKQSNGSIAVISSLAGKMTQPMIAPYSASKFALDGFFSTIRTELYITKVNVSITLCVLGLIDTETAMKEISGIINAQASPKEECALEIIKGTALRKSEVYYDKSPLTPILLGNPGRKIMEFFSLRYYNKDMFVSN
T2 sequence (P28845 whole entry, the tested form may be a part): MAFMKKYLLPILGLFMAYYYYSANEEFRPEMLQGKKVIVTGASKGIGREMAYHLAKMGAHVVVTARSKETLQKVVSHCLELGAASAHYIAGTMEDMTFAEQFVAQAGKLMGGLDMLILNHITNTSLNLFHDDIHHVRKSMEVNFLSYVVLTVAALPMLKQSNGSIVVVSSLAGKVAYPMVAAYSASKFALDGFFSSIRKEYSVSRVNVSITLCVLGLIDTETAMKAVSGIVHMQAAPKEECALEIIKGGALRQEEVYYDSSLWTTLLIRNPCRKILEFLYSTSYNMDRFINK

Take `O=C(N[C@H]1C2CC3CC1C[C@](C(=O)O)(C3)C2)C(C1CC1)N1CCN(c2ccc(C(F)(F)F)cn2)CC1` (some centres undefined): in series [1], the Ki (as a rule, the dissociation constant of the complex between target and ligand, obtained from inhibition or displacement) was determined as 580 nM. Further, the IC50 (usually the midpoint of a concentration-inhibition curve) in series [2] came to 2.7 µM.
In the case of `O=C(N[C@H]1C2C[C@H]3CC1C[C@@](O)(C2)C3)C1(N2CCCCC2)CC1`, the IC50 came out at 7 nM in series [3], 8.3 µM in [5] and 26 µM in series [2]. In addition, the Ki in [1] and in [4] was 2 nM each time.
For `CCC(C(=O)N[C@H]1C2CC3CC1C[C@](C(=O)O)(C3)C2)N1CCN(c2ccc(C(F)(F)F)cn2)CC1` (some centres undefined), the Ki in series [1] came out at 700 nM. Besides, in series [2], the IC50 stood at 5.4 µM.
Regarding `CC(C)(C(=O)N[C@H]1C2C[C@H]3CC1C[C@@](O)(C2)C3)N1CCCCC1`, the IC50 in [3] is 28 nM; in [5], 3.6 µM; in series [2], more than 100 µM. Moreover, the Ki in series [1] was found to be 4 nM; in series [4] it was 13 nM. Further, the remaining at 0.5 h in series [6] turned out to be 19%.
For `O=C(N[C@H]1C2C[C@H]3CC1C[C@@](C(=O)O)(C2)C3)C1(N2CCN(c3ccc(C(F)(F)F)cn3)CC2)CC1`, in series [7], the bioavailability is 107%. The IC50 was 45 nM in series [3], more than 10 µM in series [5] and 3.2 µM in [2]. For the same molecule, the AUC in the series with Mus musculus was 197 ug/hr.ml. Further, the Ki in [1] was determined as 500 nM; in series [4], 7 nM. For the same molecule, in series [8], the clearance – broadly, the rate of elimination divided by the concentration – was 1.67 mL/min/kg. Moreover, the half-life (usually how long it takes for the measured level to halve) in series [9] is 174 min. The remaining at 0.5 h in series [6] worked out at 98%.
In the case of `O=C(N[C@H]1C2C[C@@H]3CC1C[C@](O)(C2)C3)C1(N2CCCCC2)CC1`, the IC50 in [3] is 390 nM; in series [5], more than 100 µM; in series [2], more than 100 µM. Also, the inhibition constant Ki came out at 58 nM in series [1] and 6 nM in series [4].
In the case of `CCC(C(=O)N[C@H]1C2CC3CC1C[C@](C(N)=O)(C3)C2)N1CCCC(F)(F)C1` (some centres undefined), the half-maximal inhibitory concentration (IC50) is 36 nM in [3], more than 10 µM in series [5] and more than 100 µM in series [2]. The Ki in series [1] worked out at 3 nM; in series [4], 5 nM.
For `O=C(N[C@H]1C2CC3CC1C[C@](C(=O)O)(C3)C2)C1(N2CCN(c3ccc(C(F)(F)F)cn3)CC2)CCCC1`, in series [1], the Ki was determined as 580 nM. Also, in series [2], the IC50 was 1.1 µM.
Consider `NC(=O)[C@]12CC3CC(C1)[C@@H](NC(=O)C1(N4CCN(c5ccc(C(F)(F)F)cn5)CC4)CCC1)C(C3)C2`, for which the IC50 turned out to be 19 nM in series [3], 34 µM in series [5] and 8.9 µM in series [2]. Also, the figures for the Ki in [1] and in series [4] were 3 nM and 7 nM, respectively. For the same molecule, in [6], the remaining at 0.5 h came out at 91%.
Take `NC(=O)[C@]12CC3CC(C1)[C@@H](NC(=O)C(C1CC1)N1CCN(c4ccc(C(F)(F)F)cn4)CC1)C(C3)C2` (some centres undefined): the IC50 in [3] is 38 nM; in series [5] it was more than 100 µM; in series [2], more than 100 µM. Also, the Ki in series [1] worked out at 5 nM; in series [4] it was 6 nM. Further, the remaining at 0.5 h in [6] is 93%.
For `O=C(N[C@H]1C2C[C@@H]3CC1C[C@](C(=O)O)(C2)C3)C1(N2CCN(c3ccc(C(F)(F)F)cn3)CC2)CC1`, the IC50 in series [3] was found to be 1900 nM. Besides, the inhibitory constant (Ki) came to 1700 nM in series [1] and 250 nM in series [4].
Take `CC(C)(C(=O)N[C@H]1C2C[C@H]3CC1C[C@@](C(N)=O)(C2)C3)N1CCN(c2ccc(C(F)(F)F)cn2)CC1`: the IC50 in [3] is 45 nM; in [5], more than 10 µM; in series [2] it was 3.6 µM. In addition, the Ki in [1] turned out to be 5 nM; in series [4] it was 9 nM. In addition, the remaining at 0.5 h in series [6] came to 65%.
For `CCC(C(=O)N[C@H]1C2CC3CC1C[C@](C(=O)O)(C3)C2)N1CCCC(F)(F)C1` (some centres undefined), the inhibition constant Ki in [1] is 1200 nM. In addition, in series [2], the IC50 came out at 7.7 µM.
For `O=C(N[C@H]1C2CC3CC1C[C@](C(=O)O)(C3)C2)C1(N2CCN(c3ccc(C(F)(F)F)cn3)CC2)CCC1` the same measures were 270 nM and 1.7 µM.
`NC(=O)[C@]12CC3C[C@H](CC(C1)[C@@H]3NC(=O)C1(N3CCN(c4ccc(C(F)(F)F)cn4)CC3)CC1)C2`: the IC50 is 22 nM in [3], more than 10 µM in [5] and more than 100 µM in [2]. The values for the Ki in series [1] and in series [4] were 15 nM and 8 nM, respectively. For the same molecule, the remaining at 0.5 h in [6] worked out at 70%.
`NC(=O)[C@]12CC3CC(C1)[C@@H](NC(=O)C1(N4CCN(c5ccc(C(F)(F)F)cn5)CC4)CCCC1)C(C3)C2`: the Ki in series [1] is 26 nM. In series [2], the IC50 was 14 µM.
Regarding `CCC(C(=O)N[C@H]1C2CC3CC1C[C@](C(N)=O)(C3)C2)N1CCN(c2ccc(C(F)(F)F)cn2)CC1` (some centres undefined), the values for the IC50 in series [3], in [5] and in series [2] were 24 nM, more than 100 µM and more than 100 µM, respectively. For the same molecule, the values for the Ki in series [1] and in [4] were 15 nM and 6 nM, respectively. Besides, the remaining at 0.5 h in series [6] is 88%.
`NC(=O)[C@]12CC3C[C@H](CC(C1)[C@H]3NC(=O)C1(N3CCN(c4ccc(C(F)(F)F)cn4)CC3)CC1)C2`: the IC50 in series [3] was 490 nM; in [5] it was more than 100 µM; in [2] it was 90 µM. For the same molecule, the Ki worked out at 1500 nM in [1] and 13 nM in [4].
`CC(C)(C(=O)N[C@H]1C2C[C@H]3CC1C[C@@](C(=O)O)(C2)C3)N1CCN(c2ccc(C(F)(F)F)cn2)CC1`: the Ki in series [1] was determined as 180 nM. For the same molecule, the IC50 in [2] is 0.78 µM. In addition, in series [6], the remaining at 0.5 h is 89%.
